Measurements from BindingDB's records for doi:10.1021/jm990049j (Dupont Pharmaceuticals, 2000).

What follows are molecules tested against Integrin alpha-IIb/beta-3 (Homo sapiens, UniProt P08514+P05106) (assay: Inhibition of aggregation of human gel-purified platelets (GPIIbIIIa GPP)).
In short: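 Human platelets from healthy-volunteer platelet-rich plasma were gel-purified on sepharose and used at 2×10^8 platelets/mL with 1 mM CaCl2 and 1 mg/mL fibrinogen. Aggregation was measured with or without compound at several concentrations and IC50 calculated. Values are single determinations.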

Integrin alpha-IIb/beta-3, sequence (P05106 27-788 limits assumed): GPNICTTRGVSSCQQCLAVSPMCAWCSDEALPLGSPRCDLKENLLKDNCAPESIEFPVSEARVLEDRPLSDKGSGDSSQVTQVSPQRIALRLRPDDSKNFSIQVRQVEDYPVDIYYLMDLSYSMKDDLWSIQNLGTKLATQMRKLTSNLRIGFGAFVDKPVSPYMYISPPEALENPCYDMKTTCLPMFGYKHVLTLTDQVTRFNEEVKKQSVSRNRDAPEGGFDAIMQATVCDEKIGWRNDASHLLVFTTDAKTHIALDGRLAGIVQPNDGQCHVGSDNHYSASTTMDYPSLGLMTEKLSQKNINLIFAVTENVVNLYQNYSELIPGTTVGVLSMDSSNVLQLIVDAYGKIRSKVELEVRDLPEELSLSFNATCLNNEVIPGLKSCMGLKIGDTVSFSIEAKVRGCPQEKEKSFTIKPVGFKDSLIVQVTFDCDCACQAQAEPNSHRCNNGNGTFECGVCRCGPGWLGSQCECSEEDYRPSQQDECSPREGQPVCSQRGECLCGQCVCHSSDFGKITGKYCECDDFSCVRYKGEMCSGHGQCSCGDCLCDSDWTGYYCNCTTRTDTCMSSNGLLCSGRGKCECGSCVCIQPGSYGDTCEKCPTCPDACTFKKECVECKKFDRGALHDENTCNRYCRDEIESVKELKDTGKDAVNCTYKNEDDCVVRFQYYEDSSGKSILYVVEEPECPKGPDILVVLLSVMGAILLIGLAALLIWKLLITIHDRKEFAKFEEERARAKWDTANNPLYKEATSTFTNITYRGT
Integrin alpha-IIb/beta-3, sequence (P08514 32-887 limits assumed): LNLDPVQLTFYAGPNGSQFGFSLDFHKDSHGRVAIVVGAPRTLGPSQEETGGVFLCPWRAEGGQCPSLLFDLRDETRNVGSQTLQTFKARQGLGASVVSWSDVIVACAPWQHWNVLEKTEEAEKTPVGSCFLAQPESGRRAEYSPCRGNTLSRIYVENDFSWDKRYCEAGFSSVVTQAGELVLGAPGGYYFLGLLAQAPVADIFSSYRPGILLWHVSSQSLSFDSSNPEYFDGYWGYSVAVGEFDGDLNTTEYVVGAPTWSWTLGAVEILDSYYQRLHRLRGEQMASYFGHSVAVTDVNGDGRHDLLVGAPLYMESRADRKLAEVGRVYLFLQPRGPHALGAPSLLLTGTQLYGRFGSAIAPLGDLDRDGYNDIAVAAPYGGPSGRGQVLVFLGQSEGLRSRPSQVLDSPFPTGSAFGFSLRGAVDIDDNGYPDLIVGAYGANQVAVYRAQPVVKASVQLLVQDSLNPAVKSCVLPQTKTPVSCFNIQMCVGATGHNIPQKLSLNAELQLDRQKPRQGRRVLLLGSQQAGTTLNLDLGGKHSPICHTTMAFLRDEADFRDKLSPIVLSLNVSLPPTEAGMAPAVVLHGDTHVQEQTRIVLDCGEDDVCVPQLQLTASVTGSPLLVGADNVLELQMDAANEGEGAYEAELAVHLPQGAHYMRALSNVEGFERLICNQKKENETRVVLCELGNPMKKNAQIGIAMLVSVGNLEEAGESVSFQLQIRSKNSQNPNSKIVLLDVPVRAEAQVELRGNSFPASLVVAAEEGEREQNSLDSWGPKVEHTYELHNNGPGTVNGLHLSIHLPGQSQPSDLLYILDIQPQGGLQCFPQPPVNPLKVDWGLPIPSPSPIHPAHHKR
Integrin alpha-IIb/beta-3, sequence (P08514 891-1039 limits assumed): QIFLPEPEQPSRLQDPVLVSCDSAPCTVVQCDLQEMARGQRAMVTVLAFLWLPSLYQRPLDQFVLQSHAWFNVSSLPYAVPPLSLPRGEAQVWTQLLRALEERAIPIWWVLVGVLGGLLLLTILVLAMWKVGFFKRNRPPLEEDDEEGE

| Compound | IC50 [nM] |
| --- | --- |
| Cc1cc(C)c(S(=O)(=O)N[C@@H](CNC(=O)c2ccc3c(cnn3CCCNc3ncc[nH]3)c2)C(=O)O)c(C)c1 [3-({1-[3-(1H-Imidazol-2-ylamino)-propyl]-1H-indazole-5-carbonyl}-amino)-2-(2,4,6-trimethyl-benzenesulfonylamino)-propionic acid] | 21 |
| O=C(NC[C@H](NS(=O)(=O)c1c(Cl)cccc1Cl)C(=O)O)c1ccc2c(cnn2CCCNc2ncc[nH]2)c1 [2-(2,6-Dichloro-benzenesulfonylamino)-3-({1-[3-(1H-imidazol-2-ylamino)-propyl]-1H-indazole-5-carbonyl}-amino)-propionic acid] | 12 |
| O=C(NC[C@H](NS(=O)(=O)c1ccc(Cl)cc1)C(=O)O)c1ccc2c(cnn2CCCNc2ncc[nH]2)c1 [2-(4-Chloro-benzenesulfonylamino)-3-({1-[3-(1H-imidazol-2-ylamino)-propyl]-1H-indazole-5-carbonyl}-amino)-propionic acid] | 260 |
| O=C(NC[C@H](NS(=O)(=O)Nc1ccccc1)C(=O)O)c1ccc2c(cnn2CCCNc2ccccn2)c1 [3-[1-[3-(N-Pyridin-2ylamino)propyl]indazol-5-ylcarbonylamino]-2(S)-(phenylaminosulfonylamino) propionic acid] | 7800 |
| O=C(NC[C@H](NS(=O)(=O)c1ccc(-c2ccccc2)cc1)C(=O)O)c1ccc2c(cnn2CCCNc2ncc[nH]2)c1 [2-(Biphenyl-4-sulfonylamino)-3-({1-[3-(1H-imidazol-2-ylamino)-propyl]-1H-indazole-5-carbonyl}-amino)-propionic acid] | 130 |
| COc1ccc(S(=O)(=O)N[C@@H](CNC(=O)c2ccc3c(cnn3CCCNc3ncc[nH]3)c2)C(=O)O)cc1 [3-({1-[3-(1H-Imidazol-2-ylamino)-propyl]-1H-indazole-5-carbonyl}-amino)-2-(4-methoxy-benzenesulfonylamino)-propionic acid] | 410 |
| O=C(N[C@@H](CNC(=O)c1ccc2c(cnn2CCCNc2ccccn2)c1)C(=O)O)OCc1ccccc1 [2-Benzyloxycarbonylamino-3-({1-[3-(pyridin-2-ylamino)-propyl]-1H-indazole-5-carbonyl}-amino)-propionic acid] | > 10000 |
| Cc1cc(C)c(S(=O)(=O)N[C@H](CNC(=O)c2ccc3c(cnn3CCCNc3ncc[nH]3)c2)C(=O)O)c(C)c1 | 5000 |
| Cc1cccc(C)c1S(=O)(=O)N[C@@H](CNC(=O)c1ccc2c(cnn2CCCNc2ncc[nH]2)c1)C(=O)O [2-(2,6-Dimethyl-benzenesulfonylamino)-3-({1-[3-(1H-imidazol-2-ylamino)-propyl]-1H-indazole-5-carbonyl}-amino)-propionic acid] | 74 |
| O=C(NC[C@H](NS(=O)(=O)c1cccc2ccccc12)C(=O)O)c1ccc2c(cnn2CCCNc2ncc[nH]2)c1 [3-({1-[3-(1H-Imidazol-2-ylamino)-propyl]-1H-indazole-5-carbonyl}-amino)-2-(naphthalene-1-sulfonylamino)-propionic acid] | 39 |
| O=C(N[C@@H](CNC(=O)c1ccc2c(cnn2CCCNc2ncc[nH]2)c1)C(=O)O)OCc1ccccc1 [2-Benzyloxycarbonylamino-3-({1-[3-(1H-imidazol-2-ylamino)-propyl]-1H-indazole-5-carbonyl}-amino)-propionic acid] | 1000 |
| Cc1cc(C)c(S(=O)(=O)N[C@@H](CNC(=O)c2ccc3c(cnn3CCC(=O)Nc3ncc[nH]3)c2)C(=O)O)c(C)c1 [3-({1-[2-(1H-Imidazol-2-ylcarbamoyl)-ethyl]-1H-indazole-5-carbonyl}-amino)-2-(2,4,6-trimethyl-benzenesulfonylamino)-propionic acid] | 4000 |
| Cc1cc(C)c(S(=O)(=O)N[C@@H](CNC(=O)c2ccc3c(cnn3CCCNC3=NCCCN3)c2)C(=O)O)c(C)c1 [3-({1-[3-(1,4,5,6-Tetrahydro-pyrimidin-2-ylamino)-propyl]-1H-indazole-5-carbonyl}-amino)-2-(2,4,6-trimethyl-benzenesulfonylamino)-propionic acid] | 66 |
| Cc1cc(C)c(S(=O)(=O)N[C@@H](CNC(=O)c2ccc3c(cnn3CCCNC3=NCCN3)c2)C(=O)O)c(C)c1 [3-({1-[3-(4,5-Dihydro-1H-imidazol-2-ylamino)-propyl]-1H-indazole-5-carbonyl}-amino)-2-(2,4,6-trimethyl-benzenesulfonylamino)-propionic acid] | 57 |
| CC(C)(C)c1ccc(S(=O)(=O)N[C@@H](CNC(=O)c2ccc3c(cnn3CCCNc3ncc[nH]3)c2)C(=O)O)cc1 [2-(4-tert-Butyl-benzenesulfonylamino)-3-({1-[3-(1H-imidazol-2-ylamino)-propyl]-1H-indazole-5-carbonyl}-amino)-propionic acid] | 2000 |
| CC(=O)Nc1ccc(S(=O)(=O)N[C@@H](CNC(=O)c2ccc3c(cnn3CCCNc3ncc[nH]3)c2)C(=O)O)cc1 [2-(4-Acetylamino-benzenesulfonylamino)-3-({1-[3-(1H-imidazol-2-ylamino)-propyl]-1H-indazole-5-carbonyl}-amino)-propionic acid] | 400 |
| CC(C)COC(=O)N[C@@H](CNC(=O)c1ccc2c(cnn2CCCNc2ccccn2)c1)C(=O)O [2-Isobutoxycarbonylamino-3-({1-[3-(pyridin-2-ylamino)-propyl]-1H-indazole-5-carbonyl}-amino)-propionic acid] | 25000 |
| Cc1cc(C)c(S(=O)(=O)N[C@@H](CNC(=O)c2ccc3c(cnn3CCCNc3ccccn3)c2)C(=O)O)c(C)c1 [3-({1-[3-(Pyridin-2-ylamino)-propyl]-1H-indazole-5-carbonyl}-amino)-2-(2,4,6-trimethyl-benzenesulfonylamino)-propionic acid] | 220 |
| O=C(NC[C@H](NS(=O)(=O)NCc1ccccc1)C(=O)O)c1ccc2c(cnn2CCCNc2ccccn2)c1 [3-[1-[3-(N-Pyridin-2ylamino)propyl]indazol-5-ylcarbonylamino]-2(S)-(phenylmethylaminosulfonylamino) propionic acid] | 8100 |
| Cc1cc(-c2ccccc2)cc(C)c1S(=O)(=O)N[C@@H](CNC(=O)c1ccc2c(cnn2CCCNc2ncc[nH]2)c1)C(=O)O [2-(3,5-Dimethyl-biphenyl-4-sulfonylamino)-3-({1-[3-(1H-imidazol-2-ylamino)-propyl]-1H-indazole-5-carbonyl}-amino)-propionic acid] | 74 |
| O=C(NC[C@H](NS(=O)(=O)c1ccc2ccccc2c1)C(=O)O)c1ccc2c(cnn2CCCNc2ncc[nH]2)c1 [3-({1-[3-(1H-Imidazol-2-ylamino)-propyl]-1H-indazole-5-carbonyl}-amino)-2-(naphthalene-2-sulfonylamino)-propionic acid] | 81 |
| O=C(NC[C@H](NS(=O)(=O)c1ccccc1)C(=O)O)c1ccc2c(cnn2CCCNc2ccccn2)c1 [2-Benzenesulfonylamino-3-({1-[3-(pyridin-2-ylamino)-propyl]-1H-indazole-5-carbonyl}-amino)-propionic acid] | 290 |
| Cc1cc(C)c(S(=O)(=O)N[C@@H](CC(=O)Nc2ccc3c(cnn3CCCNc3ccccn3)c2)C(=O)O)c(C)c1 [N-{1-[3-(Pyridin-2-ylamino)-propyl]-1H-indazol-5-yl}-2-(2,4,6-trimethyl-benzenesulfonylamino)-succinamic acid] | 41000 |
| O=C(NC[C@H](NS(=O)(=O)c1ccc(Cl)c(Cl)c1)C(=O)O)c1ccc2c(cnn2CCCNc2ncc[nH]2)c1 [2-(3,4-Dichloro-benzenesulfonylamino)-3-({1-[3-(1H-imidazol-2-ylamino)-propyl]-1H-indazole-5-carbonyl}-amino)-propionic acid] | 790 |
| O=C(NC[C@H](NS(=O)(=O)c1ccccc1)C(=O)O)c1ccc2c(cnn2CCCNc2ncc[nH]2)c1 [2-Benzenesulfonylamino-3-({1-[3-(1H-imidazol-2-ylamino)-propyl]-1H-indazole-5-carbonyl}-amino)-propionic acid] | 34 |
| O=C(NC[C@H](NS(=O)(=O)c1ccc(C(F)(F)F)cc1)C(=O)O)c1ccc2c(cnn2CCCNc2ncc[nH]2)c1 [3-({1-[3-(1H-Imidazol-2-ylamino)-propyl]-1H-indazole-5-carbonyl}-amino)-2-(4-trifluoromethyl-benzenesulfonylamino)-propionic acid] | 4400 |
| Cc1ccc(S(=O)(=O)N[C@@H](CNC(=O)c2ccc3c(cnn3CCCNc3ncc[nH]3)c2)C(=O)O)cc1 [3-({1-[3-(1H-Imidazol-2-ylamino)-propyl]-1H-indazole-5-carbonyl}-amino)-2-(toluene-4-sulfonylamino)-propionic acid] | 83 |
| Cc1cc(C)c(NS(=O)(=O)N[C@@H](CNC(=O)c2ccc3c(cnn3CCCNc3ccccn3)c2)C(=O)O)c(C)c1 [3-[1-[3-(N-Pyridin-2ylamino)propyl]indazol-5-ylcarbonylamino]-2(S)-(2,4,6-trimethylphenylaminosulfonylamino) propionic acid] | 36000 |
| CCCCS(=O)(=O)N[C@@H](CNC(=O)c1ccc2c(cnn2CCCNc2ccccn2)c1)C(=O)O [2-(Butane-1-sulfonylamino)-3-({1-[3-(pyridin-2-ylamino)-propyl]-1H-indazole-5-carbonyl}-amino)-propionic acid] | 9000 |
